ChEMBL document CHEMBL5506039, “Discovery and Optimization of Tambjamines as a Novel Class of Antileishmanial Agents” (J Med Chem, 2024)
pEC50: −log10 of the molar value.

How the values were obtained:
[1] = system: Leishmania mexicana; experiment: Antileishmanial activity against Leishmania mexicana MNYC/BZ/62/M379 amastigotes expressing red-shifted firefly luciferase from integrated ribosomal (28S) RNA locus infected in mouse J774.A1 cells assessed as parasite survival at 0.1 uM measured after 96 hrs by luminescence based analysis relative to control; type: functional; conditions: MNYC/BZ/62/M379, J774.A1
[2] = Cytotoxicity against mouse J774.A1 cells assessed as cell survival at 0.1 uM measured after 96 hrs by SYBR Green II dye based analysis relative to control; type: toxicity; conditions: read-out: Survival
Outline: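 Uninfected J774A.1 mouse macrophages were plated at 1 × 10⁴ cells/well in DMEM with 10% heat-inactivated FBS and left 3 h at 37 °C to reattach. Compounds were added from DMSO, and analogues were screened at 0.1 μM. After 96 h at 37 °C in 5% CO₂, medium was removed. SYBR Green II (1:1000 in 1% Triton/PBS) was added for 1 h in the dark at room temperature, and fluorescence was read at Ex 485/Em 535 as a DNA-content measure of viability.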

[3] = system: Leishmania mexicana; experiment: Antileishmanial activity against Leishmania mexicana MNYC/BZ/62/M379 amastigotes expressing red-shifted firefly luciferase from integrated ribosomal (28S) RNA locus infected in mouse J774.A1 cells assessed as reduction in parasite survival measured after 96 hrs by luminescence based analysis; type: functional, organism-based; conditions: MNYC/BZ/62/M379, J774.A1, 96 h
Outline: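 J774A.1 macrophages infected with stationary-phase luciferase-expressing promastigotes at 10:1 parasites:macrophage, overnight at 37 °C, 5% CO₂. Non-internalized parasites washed off and 1 × 10⁴ cells/well replated in MEM/10% HI-FBS. Compounds in DMSO added as serial 3-fold dilutions (typically 10 μM–1 nM) for 96 h. Luciferase luminescence read; EC50 from log-transformed sigmoidal variable-slope fit. Mean ± SD of ≥2 independent experiments.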

[4] = Cytotoxicity against mouse J774.A1 cells assessed as reduction in cell survival measured after 96 hrs by SYBR Green II dye based analysis; type: toxicity
Outline: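 Uninfected J774A.1 macrophages, 1 × 10⁴ cells/well in DMEM/10% HI-FBS, reattached 3 h, then exposed to compounds for 96 h. DNA content read after lysis with SYBR Green II (1:1000 in 1% Triton/PBS), 1 h dark at room temperature, fluorescence Ex 485/Em 535.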

[5] = Therapeutic index, ratio of EC50 for mouse J774.A1 cells to EC50 for antileishmanial activity against Leishmania mexicana MNYC/BZ/62/M379 amastigotes expressing red-shifted firefly luciferase from integrated ribosomal (28S) RNA locus infected in mouse J774.A1 cells; type: toxicity, cell-based; conditions: read-out: TI
[6] = Metabolic stability in pre-warmed pooled human liver microsomes assessed as half life at 1 uM measured upto 60 mins by LC-MS analysis; type: ADME, Microsome
Outline: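 Compound at 1 μM final with 0.5 mg/mL pooled human or mouse liver microsomes, 1.3 mM NADP and 3.3 mM MgCl₂ in 100 mM potassium phosphate, pH 7.4. Reaction started with 1 U/mL G6PD at 37 °C with shaking.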

Compound | survival at 0.1 µM [1] | viability at 96 h, 0.1 µM [2] | pEC50 [3] | EC50 at 96 h [4] | selectivity ratio [5] | half-life at 1 µM [6]
FC(F)(F)Oc1ccc(OC2=CC(c3ccc[nH]3)=N/C2=C\NC2CCCCC2)cc1 | 52.7% | 81.3% | 7.08 | 982 nM | 11.7 | 
CC1=C(C)/C(=C/Nc2ccc(C)cc2)N=C1c1ccc[nH]1 | 74% | 54.2% |  |  |  | 
CC1=C(C)/C(=C/NCC2CCCCCC2)N=C1c1ccc[nH]1 | 14.2% | 53.2% | 7.04 | 1600 nM | 17 | 
FC(F)(F)Oc1ccc(OC2=CC(c3ccc[nH]3)=N/C2=C\NC2CCCCCC2)cc1 | 43% | 82.8% | 6.81 | 642 nM | 4.1 | 
COC1=CC(c2ccc(Cc3ccc(OC)cc3)[nH]2)=N/C1=C\NC1CCCCCCC1.Cl | -0.11% | 84.8% | 7.80 | 547 nM | 35 | 50.8 min
COC1=CC(c2ccc[nH]2)=N/C1=C\NC1CCN(Cc2ccccc2)CC1 | 24.6% | 124% | 7.10 | 625 nM | 7.9 | 
COC1=CC(c2ccc[nH]2)=N/C1=C\Nc1ccc(Cl)c(Cl)c1.Cl | 23.8% | 67.5% | 7.00 | > 1000 nM | > 10 | 56.2 min
Cc1ccc(N/C=C2\N=C(c3ccc[nH]3)C3=C2CCCC3)cc1.Cl | 112% | 95.1% |  |  |  | 42.1 min
CCc1ccc(C2=N/C(=C\NC3CCCCCC3)C(OC)=C2)[nH]1.Cl | 0.3% | 52.5% | 7.43 | 512 nM | 14 | > 60 min
FC(F)(F)Oc1ccc(OC2=CC(c3ccc[nH]3)=N/C2=C\N[C@H]2CC[C@H](C(F)(F)F)CC2)cc1 | 33.2% | 108% | 7.05 | 852 nM | 9.6 | 
COC1=CC(c2ccc[nH]2)=N/C1=C\NC1CCCCC1 | 7.33% | 88.9% | 7.39 | > 1000 nM | > 25 | 
FC(F)(F)Oc1ccc(N/C=C2\N=C(c3ccc[nH]3)C3=C2CCCC3)cc1 | 84.9% | 92.7% |  |  |  | 
COc1ccc(Oc2ccc(N/C=C3\N=C(c4ccc[nH]4)C(C)=C3C)cc2)cc1 | 108% | 65.9% |  |  |  | 
CCCCCCCCCCCN/C=C1\N=C(c2ccc[nH]2)C=C1OC | 11.9% | 112% | 7.32 | > 1000 nM | > 21 | 
COC1=CC(c2ccc[nH]2)=N/C1=C\Nc1ccc(OC(F)(F)F)cc1.Cl | 18.9% | 89.6% | 7.14 | > 1000 nM | > 14 | > 60 min
CCC1=C/C(=C/NC2CCCCCC2)N=C1c1ccc[nH]1 | 33.9% | 32.2% |  |  |  | 
COC1=CC(c2ccc[nH]2)=N/C1=C\Nc1ccccc1OC(F)(F)F | 69.9% | 81% |  |  |  | 
COC1=CC(c2ccc(Cc3ccc(OC)cc3)[nH]2)=N/C1=C\NC1CCCC1.Cl | 1.4% | 86.6% | 7.62 | 717 nM | 30 | 11.7 min
FC(F)(F)Oc1ccc(C2=CC(c3ccc[nH]3)=N/C2=C\NC2CCCCCC2)cc1 | 77.9% | 95.8% |  |  |  | 
CC1=C/C(=C/NC2CCCCCC2)N=C1c1ccc[nH]1 | 89% | 127% |  |  |  | 
C[C@H]1CC[C@H](N/C=C2\N=C(c3ccc[nH]3)C=C2Oc2cc(F)cc(F)c2)CC1 | 96.2% | 55.3% |  |  |  | 
Clc1ccc(N/C=C2\N=C(c3ccc[nH]3)C3=C2CCCC3)cc1 | 103% | 67.2% |  |  |  | 
CC1=C/C(=C/NC2CCCCCCC2)N=C1c1ccc[nH]1 | 48.6% | 150% |  |  |  | 

Compound | survival at 0.1 µM [1] | viability at 96 h, 0.1 µM [2] | pEC50 [3] | EC50 at 96 h [4] | selectivity ratio [5] | half-life at 1 µM [6]
C[C@H]1CC[C@@H](N/C=C2\N=C(c3ccc[nH]3)C=C2Oc2ccc(OC(F)(F)F)cc2)CC1 | 79.9% | 112% |  |  |  | 
COC1=CC(c2ccc(Cc3ccc(OC)cc3)[nH]2)=N/C1=C\NC1CCCCCC1.Cl | -0.11% | 84.6% | 7.79 | 959 nM | 59 | 25.6 min
COC1=CC(c2ccc[nH]2)=N/C1=C\Nc1cccc(Cl)c1.Cl | 13.6% | 65.3% | 7.04 | 570 nM | 6.2 | > 60 min
CC1=C(C)/C(=C/Nc2ccc(OC(F)(F)F)cc2)N=C1c1ccc[nH]1 | 102% | 77.2% |  |  |  | 
COC1=CC(c2ccc[nH]2)=N/C1=C\Nc1ccc(Cl)cc1 | 9.85% | 95.4% | 7.33 | > 1000 nM | > 21 | 
C[C@H]1CC[C@H](N/C=C2\N=C(c3ccc[nH]3)C=C2c2ccc(OC(F)(F)F)cc2)CC1 | 81.6% | 116% |  |  |  | 
FC(F)(F)Oc1ccc(OC2=CC(c3ccc[nH]3)=N/C2=C\NCC2CCCCCC2)cc1 | 42.9% | 97.6% | 6.78 | 717 nM | 4.3 | 
CC1=C(C)/C(=C/Nc2ccc(Oc3ccc(C)cc3)cc2)N=C1c1ccc[nH]1 | 111% | 66.2% |  |  |  | 
CC1=C(C)/C(=C/NC2CCCCCC2)N=C1c1[nH]c(C)cc1C | 43.8% | 56.8% | 6.74 |  |  | 
C[C@H]1CC[C@H](N/C=C2\N=C(c3ccc[nH]3)C=C2Oc2ccc(Cl)cc2)CC1 | 27.5% | 80.1% | 7.14 | 321 nM | 4.4 | 
Clc1ccc(OC2=CC(c3ccc[nH]3)=N/C2=C\NC2CCCCCC2)cc1 | 19.8% | 100% | 7.20 | 367 nM | 5.8 | 
CCCCCCCCCCCCCCCCOP(=O)([O-])OCC[N+](C)(C)C [MILTEFOSINE] | 0.02% | 39.2% | 5.46 | > 100000 nM | > 29 | 
FC(F)(F)Oc1ccc(OC2=CC(c3ccc[nH]3)=N/C2=C\NC2CCCCCCC2)cc1 | 37.6% | 92.9% | 7.00 | 982 nM | 9.9 | 
CCCCCCN/C=C1\N=C(c2ccc[nH]2)C=C1Oc1ccc(OC(F)(F)F)cc1 | 46.1% | 110% | 6.52 | 1100 nM | 3.6 | 
CCCCCCCCCCCN/C=C1\N=C(c2ccc[nH]2)C=C1Oc1ccc(OC(F)(F)F)cc1 | 58% | 96.7% |  |  |  | 
C(/NC1CCCCCCC1)=C1/N=C(c2ccc[nH]2)C2=C1CCCC2 | 33.4% | 75.8% |  |  |  | 
CCC1=C/C(=C/NC2CCCCCCC2)N=C1c1ccc[nH]1 | 34.6% | 35.8% |  |  |  | 
Fc1cc(F)cc(OC2=CC(c3ccc[nH]3)=N/C2=C\NC2CCCCCC2)c1 | 87.2% | 65.8% |  |  |  | 
CCC1=C(CC)/C(=C/NC2CCCCCCC2)N=C1c1ccc[nH]1 | 17% | 29.5% |  |  |  | 
CC1=C(C)/C(=C/Nc2ccc(Cl)cc2)N=C1c1ccc[nH]1 | 92.2% | 88.1% |  |  |  | 
CCC1=C(CC)/C(=C/NC2CCCCCC2)N=C1c1ccc[nH]1 | 27.5% | 26.7% |  |  |  | 
CC1=C(C)/C(=C/NC23CC4CC(CC(C4)C2)C3)N=C1c1[nH]c(C)cc1C | 12.5% | 93.2% | 7.33 | 667 nM | 14 | 
